In BindingDB's records for doi:10.1016/j.bmcl.2005.07.045 (Shanghai Second Medical University, 2005):

target: Muscarinic acetylcholine receptor M1/M2/M3/M4/M5; test: Agonistic activity against Muscarinic acetylcholine receptor of guinea pig ileal longitudinal muscle
Method in brief: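 Ileal longitudinal muscle strips (1.5 cm) in 10 ml organ baths under 500 mg tension, equilibrated 30 min with bath fluid changed every 10 min. Isotonic contractions recorded during cumulative addition, about 3-fold concentration steps once each response is steady. Response expressed as percent of carbachol maximum. pEC50 determined graphically from dose–response curves, mean of three tests, t test.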

Row | Structure (SMILES) | EC50 [µM]
1 | CC(=O)OC1CC2CC(OC(C)=O)C(C1)N2C (centres undefined) | 4.46
2 | CCCCCCCC(=O)OC1CC2CC(OC(C)=O)C(C1)N2C (centres undefined) | 0.00174
3 | CCCC(=O)OC1CC2CC(OC(C)=O)C(C1)N2C (centres undefined) | 5.01
4 | CC(=O)OC1CC2CC(OS(=O)(=O)c3cccc(C)c3)CC1N2C (centres undefined) | 0.0891
5 | CCC(=O)OC1CC2CC(OC(=O)CC)C(C1)N2C (centres undefined) | 42.6
6 | CC(=O)OC1CC2CC(OC(=O)c3ccc(C)cc3)CC1N2C (centres undefined) | 4.36
7 | CC(=O)OC1CC2CCCC1N2C (centres undefined) [Acetic acid 8-methyl-8-aza-bicyclo[3.2.1]oct-6-yl ester] | 24.5
8 | CN1C2CC(=O)CC1C(O)C2 (centres undefined) | 407
9 | CC(=O)OC1CC2CC(OS(=O)(=O)c3ccc([N+](=O)[O-])cc3)CC1N2C (centres undefined) | 0.0447
10 | CC(=O)OC1CC2NC1CCC2O (centres undefined) | 0.0794
11 | CCCCCCCCCC(=O)OC1CC2CC(OC(C)=O)C(C1)N2C (centres undefined) | 0.263
12 | CC(=O)OC1CC2CC(OC(=O)/C=C\c3ccccc3)CC1N2C (centres undefined) | 117
13 | CC(=O)OC1CC2CC(OS(=O)(=O)c3ccccc3)CC1N2C (centres undefined) | 0.0501
14 | COc1ccc(C(=O)OC2CC3CC(OC(C)=O)C(C2)N3C)cc1 (centres undefined) | 30.1
15 | CC(=O)OC1CC2CCC(C1)N2C (centres undefined) | 79.4
16 | CC(=O)OC1CC2CC(=O)CC1N2C (centres undefined) | 14.7
17 | CC(=O)OC1CC2CC(Cl)CC1N2C (centres undefined) | 11.4
18 | CC(=O)OC1CC2CC(OC(=O)/C=C\c3ccccc3)CC1N2 (centres undefined) | 1.99
19 | CCCCCC(=O)OC1CC2CC(OC(=O)CCCCC)C(C1)N2C (centres undefined) | 0.00479
20 | COc1ccc(S(=O)(=O)OC2CC3CC(OC(C)=O)C(C2)N3C)cc1 (centres undefined) | 0.0933
21 | CCCCCCC(=O)OC1CC2CC(OC(C)=O)C(C1)N2C (centres undefined) | 0.0269
22 | CC(=O)OC1CC2CC(OS(=O)(=O)c3ccc(C)cc3)CC1N2C (centres undefined) | 0.104
23 | CC(=O)OC1CC2CCCC1N2 (centres undefined) [Acetic acid 8-aza-bicyclo[3.2.1]oct-6-yl ester] | 0.00617
24 | CCCCCC(=O)OC1CC2CC(OC(C)=O)C(C1)N2C (centres undefined) | 0.00646
